Assay: Toxicity liver stage against HepG2, at 10uM
Type: cell-based
Design: test concentration 10 uM, cell line HepG2-A16-CD81EGFP
Conditions: human, HepG2-A16-CD81EGFP cells; read-out: INHIBITION
Procedure, shortened: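 Uninfected HepG2-A16-CD81EGFP cells, 3 × 10^3 per well, 1536-well, plated on prespotted compound at 10 μM final, parasite-free screening media added to match infected plates; puromycin 10 μM positive, DMSO 0.5% negative; run in parallel with 48 h PbLuc assay at 37 °C, 5% CO2; viability by CellTiter-Glo luminescence, normalized to controls.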

Compound	cytotoxicity at 10 µM [%]
CCc1ccc(CN2CCCn3c(nc(Cn4ccnc4)cc3=O)C2)o1	4.29
CC(C)COCCC(=O)NCCC(=O)N1CCN(c2ccccn2)CC1	9.46
CCC(Nc1nc(C2CCCC2)nc2c1cnn2C)c1ccncc1 (configuration not stated)	-39.6
CCN(CC)C(=O)c1ccc(Cl)c(NC(=O)c2cnc(C)cn2)c1	-0.273
Cc1nccc(N2C[C@@H](CN3CCCC3)[C@@H](CO)C2)n1	-3
Cc1cc(C(=O)NCc2ccc(-c3n[nH]cc3C(=O)N(C)C)cc2)on1	4.29
CC(C)(C)Cc1noc2ncc(C(=O)N3CCCSCC3)cc12	-20.5
CC(Nc1c(F)cc(C#N)cc1F)c1cccc(S(N)(=O)=O)c1 (configuration not stated)	-4.34
CCN1CCCC(C)(C(=O)NCCc2n[nH]c(=O)[nH]2)C1 (configuration not stated)	-1.76
Cc1ncsc1C(=O)Nc1ccccn1	11.3
CNC(=O)c1ccc(CN2CCN(C3=NCC(C)(C)S3)CC2)cc1	14.3
Cn1ccnc1Sc1ccc(S(N)(=O)=O)cn1	-1.6
CCc1ccc(C(=O)N2CCN(c3nc(C)cc(OC)n3)CC2)o1	-18.7
CCS(=O)(=O)CC(=O)NC(C)c1ccc(OCCC(C)C)cc1 (configuration not stated)	5.61
Cc1cnccc1NCCNC1CCN(CC(C)C)CC1	-10
O=C1[C@@H]2CC[C@@H](CN(S(=O)(=O)c3ccccc3)C2)N1Cc1cscn1	-6.23
O=C(NCc1ccccn1)NC1CCOc2ccccc21 (configuration not stated)	-8.99
Cn1ccc(C(=O)NC2CCC23CCN(Cc2ccc(F)cc2)CC3)c1 (configuration not stated)	-147
CCn1ncc2c1C(COC)CN(Cc1nccs1)C2 (configuration not stated)	9.41
O[C@H]1CC[C@@H](Cc2cc(-c3ccc(F)cc3)on2)O[C@@H]1CNCC1CC1	-6.4
c1cnc(N2CCC(c3nccn3CC3CC3)CC2)nc1	-7.28

Compound	cytotoxicity at 10 µM [%]
Cc1nn(C)c2cnn(CC(=O)NCc3ccc(F)cc3)c12	8.27
CCN(CC)C(=O)Cn1ccc2cc(NC(=O)C3CCCO3)ccc21 (configuration not stated)	1.35
COC(=O)C1CCN(C(=O)c2ccc(N(C)S(C)(=O)=O)c(C)c2)CC1	-1.18
O=C(NCCn1ccnc1)c1cc(Br)c[nH]1	-5.2
CN1CCN(C(=O)COCc2nc(-c3ccncc3)no2)CC1	14.6
Cc1nc(C)c(C(=O)NCCNC(=O)c2ccc(F)cc2F)s1	-5.55
CSc1nc2ccsc2c(=O)n1CC(=O)N1CCCCC1C (configuration not stated)	7.08
Cn1nc(CNC(=O)c2ccc(OC(F)(F)F)cc2)c2c1CCOC2	7.03
Cc1cc(CNC(=O)N2CCN(c3ccccc3)CC2)no1	5.27
CCc1cnc(NCC2OCCc3ccccc32)nc1 (configuration not stated)	-3.6
Cc1cccc(CNCc2c(C(C)C)nn(C)c2N2CCOCC2)n1	-9.4
COc1ccccc1C1(CNc2nnc(C)c(C)c2C#N)CCOCC1	6.77
Cc1cc2ccccc2n1CCC(=O)N1CCCC(O)(CN(C)C)CC1 (configuration not stated)	-1.88
Cc1nc2c(c(C)c1CC(=O)Nc1ccc(Cl)cc1)c(=O)[nH]n2C	-2.85
CC1=CC[C@@H]2CN(C(=O)c3ccc(-c4nc[nH]n4)cc3)C[C@@H]2C1	0.417
Cc1cccc(NC(=O)[C@@H]2CCCN2CC(=O)Nc2ccccc2)n1	2.45
CNC(=O)[C@@]12CCCN(c3ncccn3)[C@@H]1CN(c1ncc(C)cn1)C2	3.97
COc1ccccc1CN(CC1CCCO1)C(=O)c1scnc1C (configuration not stated)	2.01
CC(=O)Nc1ccc(C(=O)N2CCOc3nc(C)ccc32)cc1	2.81
CCCc1ccc(C(=O)N2Cc3c(Cn4ccnc4)nn(C)c3C2)cc1	-73
COc1cccc2c1ccn2CCNC(=O)CCNc1ncccn1	-6.27

Compound	cytotoxicity at 10 µM [%]
Cc1cc(C)c2cc(CNC(C)C)c3nn(C)c(=O)n3c2c1	-5
O=C(O)c1ccc(F)c(S(=O)(=O)Nc2ccc(-n3cccn3)c(Cl)c2)c1	2.24
c1cc(COC[C@H]2CCC[C@]23CNCCO3)ccn1	-99.1
Cn1cc(C(=O)N2CCCC(Cc3cccc4ncccc34)C2)cn1 (configuration not stated)	4.88
Cc1ccnc(CNC(=O)C2CC(=O)N(CCN(C)C)C2)c1 (configuration not stated)	-5.79
c1cc(N2CCC3(COCc4cnc(NCC5CC5)nc43)C2)ncn1 (configuration not stated)	6.27
CN(CCOc1ccccc1Cl)S(=O)(=O)N1CCOCC1	-3.51
O=C(NCC1CC1)c1cc(Cl)c2c(c1)OCCCO2	0.344
CC(C)(C)NC(=O)N1CCC(NC(=O)Cc2cccnc2)CC1	0.355
CCOC(=O)NC(CNC(=O)CCc1ccccn1)CC(C)C (configuration not stated)	-4.61
Cc1nnsc1CNC(=O)CSCc1ccccc1Cl	-2.85
Cc1nonc1C1CCCN1C(=O)CCc1cc2n(n1)CCCNC2 (configuration not stated)	-5.65
CC(NC(=O)CNCCn1cccn1)c1ccc2c(c1)OCCO2 (configuration not stated)	-13
CC(=O)N1CC2(CCN(C(=O)C3CC3)CC2)c2cc(C)ccc21	9.94
Cc1cc(-n2nc(C)nc2-c2cn(CCN)nn2)ccn1	7.55
Cc1csc(C2CCCN(C(=O)c3cccc4c3OCO4)C2)n1 (configuration not stated)	-4.11
O=C(O)c1cc(S(=O)(=O)N2CCOc3ccccc32)ccc1Br	-3.39
CN(C)Cc1cnc2n1CCN(C(=O)Cc1ccsc1)CC2	-3.95
COc1cc(C)sc1C(=O)NCCNc1ccccc1	-7.64
CC(C)(N)C(=O)N1CCC(c2nccnc2Oc2cccc(F)c2)CC1	-13.2
CCN1CCNC(=O)C12CCN(C(=O)c1ccccn1)CC2	-0.514

Compound	cytotoxicity at 10 µM [%]
COc1cccc(N2CCN(Cc3cc(C)cc(F)c3)CC2=O)c1	25.9
Cn1c(C(=O)NCC2(N)CCCC2)cc2ccccc21	7.8
Cc1nc(-c2ccco2)ccc1C(=O)N1CCCC1Cn1cccn1 (configuration not stated)	5.61
c1cnnc(NCC2CN(CCn3cccn3)CCO2)c1 (configuration not stated)	5.53
CCc1cc(C(=O)N2CCCC(Cc3ccc(NC)nn3)C2)on1 (configuration not stated)	-14.1
O=S(=O)(Cc1cccc(F)c1)Nc1cc(Cl)ccn1	-8.69
Cc1cc(-n2cncn2)n2ncnc2n1	-4.05
CCOc1ccccc1C(CC(=O)Nc1ccccc1F)NC(C)=O (configuration not stated)	-15.4
COCCN1C[C@@H]2[C@@H](OC)CCN(Cc3cccs3)[C@@H]2C1	3.86
CC(c1cccc(S(N)(=O)=O)c1)N(C)CCCOc1ccccc1 (configuration not stated)	-1.99
Cc1ncnc2c1CCN(S(=O)(=O)C1CC1)CC2	-108
CC1CCN(c2nccn3c(=O)[nH]nc23)CC1	6.09
c1ncn(CC2CCCCN2Cc2csc(C3CCCC3)n2)n1 (configuration not stated)	-6.44
Cc1ccsc1CN1CC[C@H]2O[C@H](C(=O)N3CCCO3)CC[C@H]21	4.52
O=C(CN1CCCC(c2ccn[nH]2)C1)Nc1nncs1 (configuration not stated)	-43.9
Cc1ccc([C@@H]2CN(S(=O)(=O)c3cc(C)ccc3F)C[C@H]2N(C)C)cc1	-7.21
CC(C)c1nc(C(=O)N2CCOCC2CC(=O)c2ccco2)c[nH]1 (configuration not stated)	0.769
COc1cccc(CN2CC(O)CN(C(=O)C3CC3)CC2=O)c1OC (configuration not stated)	-11.3
O=C1N(Cc2ccc(Cl)cc2)CCC12CCCNC2 (configuration not stated)	-10.8

From ChEMBL document CHEMBL4513216, “Probing the Open Global Health Chemical Diversity Library for Multistage-Active Starting Points for Next-Generation Antimalarials” (ACS Infect Dis, 2020)
